Screening results deposited in PubChem by Johns Hopkins Ion Channel Center.
KCNQ1 act: potentiators or activators of KCNQ1 channel, primary screen, cell-based, thallium flux, high-throughput; Potassium voltage-gated channel subfamily KQT member 1 (Homo sapiens), P51787; B-score at 10 µM; AID 2648, 2010; 310,000 compounds, 0.35% hits; CHO-K1 KCNQ1, thallium flux FluxOR fluorescence; stronger effect = higher value;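 active means fluorescence ratio B-score, a plate-corrected score, at least three library SD, with initial intensity B-score within 5 SD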
Target sequence (P51787 whole entry, looked up): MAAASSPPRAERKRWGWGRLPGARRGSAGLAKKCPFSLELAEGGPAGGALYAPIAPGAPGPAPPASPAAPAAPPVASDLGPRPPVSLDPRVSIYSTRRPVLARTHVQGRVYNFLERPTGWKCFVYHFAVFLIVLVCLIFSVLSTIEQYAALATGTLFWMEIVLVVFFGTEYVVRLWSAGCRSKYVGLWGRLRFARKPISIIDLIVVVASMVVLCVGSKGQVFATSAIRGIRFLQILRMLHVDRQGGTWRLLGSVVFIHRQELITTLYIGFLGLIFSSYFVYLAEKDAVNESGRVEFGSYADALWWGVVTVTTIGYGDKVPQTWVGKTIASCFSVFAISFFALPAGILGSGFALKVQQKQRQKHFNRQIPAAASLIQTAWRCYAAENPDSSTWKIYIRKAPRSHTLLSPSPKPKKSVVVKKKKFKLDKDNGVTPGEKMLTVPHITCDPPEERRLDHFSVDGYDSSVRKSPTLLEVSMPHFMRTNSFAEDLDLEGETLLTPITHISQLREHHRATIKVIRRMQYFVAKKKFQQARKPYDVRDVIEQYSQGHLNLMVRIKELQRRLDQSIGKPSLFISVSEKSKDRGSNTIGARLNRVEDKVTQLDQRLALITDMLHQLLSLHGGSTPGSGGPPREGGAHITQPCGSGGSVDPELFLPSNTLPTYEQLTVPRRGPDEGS
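Schedule – 37 °C overnight plating, 90-min dark dye load, 20-min compound pretreatment · System – stable KCNQ1 CHO-K1 line · Probe or stimulus – thallium- and potassium-containing depolarizing buffer · Measured by – kinetic FluxOR fluorescence, 10 s baseline plus 110 s post-stimulus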
hERG protect: hERG rescue from dofetilide block, primary screen, cell-based, CHO-hERG, FluxOR thallium flux, dofetilide IC70. Voltage-gated inwardly rectifying potassium channel KCNH2 (Homo sapiens), Q12809. dofetilide IC70 present. activation (rescue from dofetilide block), less the hit threshold, % at 10 µM. 310,000 compounds, 0.51% hits. AID 1511, 2009;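 active means activation above the mean of controls blocked by dofetilide plus 5 SD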;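 further: thallium influx through hERG after potassium depolarization seen as dye fluorescence rise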
KCNQ1 inh: inhibitors of human KCNQ1 channel, primary screen, cell-based, thallium flux, high-throughput; B-score at 10 µM; AID 2642, 2010; CHO-K1 KCNQ1, FluxOR thallium flux fluorescence; stronger effect = higher value; 310,000 compounds, 1.3% hits; Potassium voltage-gated channel subfamily KQT member 1 (Homo sapiens), P51787;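 active means compounds whose thallium flux B-score, printed positive for inhibition, exceeds three library SD while starting fluorescence stays within three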;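 further: channel opened by potassium depolarization with thallium stimulus after 20 min compound exposure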
KCNK9 inh: KCNK9 potassium channel inhibitors, primary screen, HEK293 cells, thallium flux | B-score at 10 µM | AID 488922, 2010 | FluxOR thallium flux fluorescence; stronger effect = lower value | Potassium channel subfamily K member 9 (Homo sapiens), Q9NPC2 | 310,000 compounds, 1.2% hits;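 active means ratio B-score over 3 SD below the library mean, with starting fluorescence within 5 SD of its mean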;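 further: negative B-score means less thallium flux so channel inhibition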
KCNK3 inh: human KCNK3 channel inhibitors, primary screen, CHO cells, FluxOR thallium flux, B-score; Potassium channel subfamily K member 3 (Homo sapiens), O14649; FluxOR fluorescence; stronger effect = lower value; B-score at 10 µM; 340,000 compounds, 0.84% hits;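 active means B-score under library mean minus 4 SD, starting fluorescence ratio at most library mean plus 5 SD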;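 further: more negative B-score means stronger inhibition of thallium flux through KCNK3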
Kir21 inh: inhibitors of mouse Kir2.1 inward-rectifier potassium channel. Inward rectifier potassium channel 2 (Mus musculus), P35561. B-score at 10 µM. HEK293-Kir2.1, FluxOR thallium flux fluorescence; stronger effect = lower value. 310,000 compounds, 0.85% hits;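 active means fluorescence ratio B-score at or below minus 3 SD of library scores, with starting-brightness B-score within 2 SD, cut at about -4.2 in these data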;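 further: channel flux triggered by added potassium and thallium sulfate stimulus; B-score of peak minus minimum fluorescence over baseline after thallium stimulus; more negative B-score means stronger Kir2.1 block with less thallium influx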
KCNK9 block conf: KCNK9 potassium channel inhibitors, confirmation, HEK293 cells, thallium flux, duplicate; shares compounds with KCNK9 inh; FluxOR thallium flux fluorescence; inhibition, % at 10 µM; 4,900 compounds, 43% hits;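 active means thallium signal inhibited by more than 5 SD of the compound-free buffer control wells, on both duplicate plates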
Kir21 sel: mouse Kir2.1 channel inhibition, confirmation, selectivity assay for KCNK9 modulator project, cell-based, HEK293, thallium flux | shares compounds with KCNK9 inh | Kir2.1 cells, FluxOR thallium flux fluorescence | inhibition, % at 10 µM | 4,900 compounds, 4% hits;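 active means thallium signal drop more than 5 SD beyond the mean of the no-compound control wells, seen in both duplicate plates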;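 further: signal is fluorescence rise after thallium addition divided by baseline fluorescence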
HEK293 Tl ctr: thallium flux in non-induced HEK293 cells, confirmation, counter-screen for KCNK9 inhibitor project, cell-based, second counter screen, non-induced KCNK9-HEK293; shares compounds with KCNK9 inh; FluxOR thallium flux; inhibition, % at 10 µM; 4,900 compounds, 40% hits; AID 492997, 2010;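 active means thallium signal drop beyond 5 SD of the untreated control mean, on both duplicate plates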
Large screens that a line does not name were inactive (follow-up assays come after a bar, where shown). Only some compounds are listed: those with a hit (about 3.7% of all), similar ones and a draw of the others.

Cc1cc2ccc3ccccc3c2cc1CN(C)C	Kir21 inh -13 | KCNK9 block conf inactive | Kir21 sel 66% | HEK293 Tl ctr inactive
COCCNC(=O)c1onc(CSc2cc(C)cc(C)c2)c1C(=O)O	none
NC(=O)c1nsc(C(=O)N(c2ccc3c(c2)OCO3)C(C(=O)NCC2CCCO2)c2ccc(F)cc2)c1N (stereo not drawn)	none
C/C(=N/Nc1ccc(C(=O)c2c(C)cc3ccccn23)cc1[N+](=O)[O-])c1ccc(O)cc1	none (no result: KCNQ1 act, hERG protect, KCNQ1 inh, KCNK9 inh, Kir21 inh)
CC(C)C[C@H]1C(=O)N2CCC[C@H]2[C@]2(O)O[C@](NC(=O)C3C=C4c5cccc6[nH]c(Br)c(c56)C[C@H]4N(C)C3)(C(C)C)C(=O)N12 (stereo partly drawn)	KCNQ1 inh 7 | KCNK9 block conf inactive | Kir21 sel inactive | HEK293 Tl ctr inactive
Cc1ccc(C(=O)COC(=O)C2C3C=CC(C3)C2C(=O)OCC(=O)c2ccc(C)c(C)c2)cc1C (stereo not drawn)	none | KCNK9 block conf inactive | Kir21 sel inactive | HEK293 Tl ctr inactive
COc1ccc(N2CCN(C(=O)c3ccccc3F)CC2)c([N+](=O)[O-])c1	none
CC(C)CN(CCCNC(=O)CN1N=C(c2ccc(Cl)cc2)CCC1=O)CC(C)C	none
COc1cccc(C(=O)Nc2ccc(-c3nnc(-c4ccco4)o3)cc2)c1	none
CCCCn1c(SCC(=O)c2ccccc2)nc2ccsc2c1=O	KCNK9 inh -16 | KCNK9 block conf 30% | Kir21 sel inactive | HEK293 Tl ctr 28%
O=C(c1ccc(-c2cccc([N+](=O)[O-])c2)o1)N1CCN(c2ccc([N+](=O)[O-])cc2)CC1	none (no result: KCNQ1 act, hERG protect, KCNQ1 inh, KCNK9 inh, Kir21 inh)
COC(=O)C(Cc1ccc(O)cc1)NC(=O)CCc1nc2ccccc2s1 (stereo not drawn)	none
Cc1ccc(-c2noc(CSc3nnc(CCc4ccccc4)n3-c3ccccc3)n2)cc1	KCNK9 inh -10 | KCNK9 block conf inactive | Kir21 sel inactive | HEK293 Tl ctr 36%
CC(C)(C)OC(=O)NCCCCCc1nnc(SCc2cccc(F)c2)o1	none
CC(NC(=O)C1CCCN(C(=O)c2ccc(Cl)cc2)C1)c1cccc(C(F)(F)F)c1 (stereo not drawn)	none (no result: KCNQ1 act, hERG protect, KCNQ1 inh, KCNK9 inh, Kir21 inh)
Cc1ccc(Cn2ccc(NC(=O)c3cc(CC(C)C)on3)n2)cc1	none | KCNK9 block conf inactive | Kir21 sel inactive | HEK293 Tl ctr inactive
Oc1ccccc1C1=Nc2ccccc2N=C(c2cccs2)C1	KCNK9 inh -10.1 | KCNK9 block conf 42.5% | Kir21 sel inactive | HEK293 Tl ctr 34.0%
COCCNC(=O)c1csc(Nc2cccc3ccccc23)n1	none
CCn1c(C)nc2cc(C(=O)NNC(=O)c3ccc(C)cc3)ccc21	none (no result: KCNQ1 act, hERG protect, KCNQ1 inh, KCNK9 inh, Kir21 inh)
O=c1c2ccccc2nc(/C=C/c2cccnc2)n1CCc1ccccc1	KCNK9 inh -9.34 | KCNK9 block conf inactive | Kir21 sel inactive | HEK293 Tl ctr 27.0%
Cc1ccc(-c2ccc(=O)n(CC(=O)NCC3COCCO3)n2)cc1 (stereo not drawn)	none
Cc1nn(-c2ccccc2)c(N)c1N=Nc1ccc(Cl)cc1	none
CCSc1nc2ccccc2n1C(=O)c1ccc(S(=O)(=O)N2CCCCCC2)cc1	none | KCNK9 block conf inactive | Kir21 sel inactive | HEK293 Tl ctr inactive
O=C(CSc1ncnc2sc3c(c12)CCC3)N1CCOCC1	none
O=C(N/N=C/c1cc([N+](=O)[O-])cc(Br)c1O)C12CC3CCC(CC(C3)C1)C2	KCNQ1 act 25 | KCNK9 block conf inactive | Kir21 sel inactive | HEK293 Tl ctr inactive
O=C(/C=C/c1ccc(OC2CSC2)cc1)c1ccccc1	KCNK9 inh -16 | KCNK9 block conf 42% | Kir21 sel inactive | HEK293 Tl ctr 28%
O=C(CN1C(=O)S/C(=C\C=C\c2ccccc2)C1=O)Nc1cccc(O)c1	none
CC(C)Oc1ccccc1OCCN(C)C	none
CC(=O)CCC1C2C(O)C(C(C)C)C(OC(=O)/C=C/c3ccccc3)CC12C (stereo not drawn)	none | KCNK9 block conf inactive | Kir21 sel inactive | HEK293 Tl ctr inactive
Cc1cccc(Oc2nc(CN3CCOCC3)nc3sc4c(c23)CCCC4)c1	none | KCNK9 block conf inactive | Kir21 sel inactive | HEK293 Tl ctr inactive
Cc1ccccc1Nc1scc(-c2ccc(Cl)cc2)[n+]1-c1ccccc1C	KCNK9 inh -8.4 | KCNK9 block conf 62% | Kir21 sel inactive | HEK293 Tl ctr inactive
CC(NC(C)c1ccccc1Cl)C(=O)Nc1cccc(S(=O)(=O)N2CCCCC2)c1 (stereo not drawn)	none (no result: KCNQ1 act, hERG protect, KCNQ1 inh, KCNK9 inh, Kir21 inh)
COc1ccc(-c2noc(CSc3nnc(Cc4ccccc4)n3-c3ccc(Cl)cc3)n2)cc1	none | KCNK9 block conf inactive | Kir21 sel inactive | HEK293 Tl ctr inactive
CCOc1cccc(N(C(=O)CNC(=O)c2ccco2)C(C(=O)NCC2CCCO2)c2ccccc2)c1 (stereo not drawn)	none
Cc1ccc(C)c(NC(=O)c2oc(=O)c3ccccc3c2-c2ccccc2)c1	KCNK9 inh -15 | KCNK9 block conf 64% | Kir21 sel inactive | HEK293 Tl ctr 44%
CCOc1ccc(NS(=O)(=O)c2ccc(C(=O)N3CC(C)OC(C)C3)cc2)cc1 (stereo not drawn)	none (no result: KCNQ1 act, hERG protect, KCNQ1 inh, KCNK9 inh, Kir21 inh)
CCOCCCn1c(=O)c2ccccc2n2c(=S)[nH]nc12	none
COc1ccc(OC)c(NC(=O)CSc2nc(N3CCOCC3)nc(N3CCOCC3)n2)c1	none
Cc1ccc(NC(=O)C2CCCN2C(=O)OCc2ccccc2)c(O)c1 (stereo not drawn)	none
O=[N+]([O-])c1cccc2nc3ccccc3c(NCCCn3ccnc3[N+](=O)[O-])c12	none (no result: KCNQ1 act, hERG protect, KCNQ1 inh, KCNK9 inh, Kir21 inh)
Cc1cccc(C)c1NC(=O)/C(=C/c1ccco1)c1ccccc1	none
